{"source": "ChEMBL document CHEMBL1130061", "about": "“Discovery and biological activity of orally active peptidyl trifluoromethyl ketone inhibitors of human neutrophil elastase” (J Med Chem, 1997)", "key": {"[1]": {"system": "Cricetinae gen. sp.", "assay": "Inhibition at the oral dose of 10 mg/kg 30 min prior to […] dose of 50 microg of HNE in hamster", "assay_type": "functional, Cricetulus griseus", "in_short": "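Anesthetized hamsters received HNE (50 µg/hamster) intratracheally, with the compound given orally as a solution in 10% PEG/PBS 30 min beforehand. Lung hemorrhage was quantified 4 h later by spectrophotometric hemoglobin measurement in lung lavage. Percent inhibition is relative to HNE and saline controls: 100% equals saline, 0% equals HNE.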"}, "[2]": {"species_on_record": "Mesocricetus auratus", "assay": "Reduction in wet lung weight relative to the body weight in hamsters"}, "[3]": {"system": "Mesocricetus auratus", "assay": "Oral administration at a dose of 37.5 mg/kg 30 min prior to HNE and reduction in the number of white blood cells was reported"}, "[4]": {"system": "Cricetinae gen. sp.", "assay": "Inhibition at the oral dose of 25 mg/kg 30 min prior to […] dose of 10 microg of HNE in hamster", "assay_type": "functional, Cricetulus griseus"}, "[5]": {"target": "T1, Neutrophil elastase (Homo sapiens, UniProt P08246)", "T1 sequence (P08246 whole entry)": "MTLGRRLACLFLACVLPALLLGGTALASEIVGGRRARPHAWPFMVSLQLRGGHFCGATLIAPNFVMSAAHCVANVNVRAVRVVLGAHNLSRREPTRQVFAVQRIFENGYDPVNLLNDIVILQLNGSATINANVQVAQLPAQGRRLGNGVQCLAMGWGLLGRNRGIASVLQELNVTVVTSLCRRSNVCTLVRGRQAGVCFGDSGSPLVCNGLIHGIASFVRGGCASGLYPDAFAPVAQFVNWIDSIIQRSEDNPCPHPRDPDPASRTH", "assay": "Inhibitory activity against Human Neutrophil Elastase by HNE-catalyzed hydrolysis of MeO-Suc-Ala-Ala-Pro-Val-pNa"}, "[6]": {"system": "Mesocricetus auratus", "assay": "Oral administration at a dose of 37.5 mg/kg 30 min prior to HNE (100 mg/hamster) and reduction in the number of white blood cells was reported"}}, "data": [{"smiles": "COc1ccc(C(=O)N[C@H](C(=O)N2CCC[C@H]2C(=O)N[C@H](C(=O)C(F)(F)F)C(C)C)C(C)C)cc1", "values": [{"measurement": "inhibition in vivo at 10 mg/kg", "setting": "[1]", "value": 84, "unit": "%"}, {"measurement": "Lw/Bw", "setting": "[2]", "value": 77}, {"measurement": "Reduction", "setting": "[3]", "value": 91, "unit": "%"}]}, {"smiles": "CC(C)[C@H](NC(=O)N1CCOCC1)C(=O)N1CCC[C@H]1C(=O)N[C@H](C(=O)C(F)(F)C(F)(F)F)C(C)C", "values": [{"measurement": "inhibition in vivo at 25 mg/kg", "setting": "[4]", "value": 69, "unit": "%"}, {"measurement": "Ki", "setting": "[5]", "value": 170, "unit": "nM"}]}, {"smiles": "CC(C)[C@H](NC(=O)c1ccc(C(=O)N2CCOCC2)cc1)C(=O)N1CCC[C@H]1C(=O)N[C@H](C(=O)C(F)(F)C(F)(F)F)C(C)C", "values": [{"measurement": "inhibition in vivo at 25 mg/kg", "setting": "[4]", "value": 74, "unit": "%"}, {"measurement": "Ki", "setting": "[5]", "value": 25, "unit": "nM"}]}, {"smiles": "CC(C)C(NC(=O)C1CCCN1C(=O)[C@@H](NS(=O)(=O)c1ccc([N+](=O)[O-])cc1)C(C)C)C(=O)C(F)(F)F", "note": "(stereo partly drawn)", "values": [{"measurement": "Reduction", "setting": "[6]", "value": -118, "unit": "%"}, {"measurement": "Lw/Bw", "setting": "[2]", "value": -36}, {"measurement": "Ki", "setting": "[5]", "value": 5.2, "unit": "nM"}]}, {"smiles": "CC(C)[C@H](NC(=O)Oc1ccccc1)C(=O)N1CCC[C@H]1C(=O)N[C@H](C(=O)C(F)(F)F)C(C)C", "values": [{"measurement": "inhibition in vivo at 10 mg/kg", "setting": "[1]", "value": 91, "unit": "%"}, {"measurement": "Lw/Bw", "setting": "[2]", "value": 62}, {"measurement": "Ki", "setting": "[5]", "value": 1.3, "unit": "nM"}, {"measurement": "Reduction", "setting": "[3]", "value": 77, "unit": "%"}]}, {"smiles": "CC(C)C(NC(=O)C1CCCN1C(=O)[C@@H](NC(=O)c1cc(C(=O)O)cc(C(=O)O)c1)C(C)C)C(=O)C(F)(F)F", "note": "(stereo partly drawn)", "values": [{"measurement": "Reduction", "setting": "[6]", "value": -105, "unit": "%"}, {"measurement": "Lw/Bw", "setting": "[2]", "value": -45}, {"measurement": "Ki", "setting": "[5]", "value": 43, "unit": "nM"}]}, {"smiles": "CC(C)C(NC(=O)C1CCCN1C(=O)[C@H](C(C)C)N(CCCc1ccccc1)CCCc1ccccc1)C(=O)C(F)(F)F.Cl", "note": "(stereo partly drawn)", "values": [{"measurement": "Reduction", "setting": "[6]", "value": -39, "unit": "%"}, {"measurement": "Lw/Bw", "setting": "[2]", "value": -23}, {"measurement": "Ki", "setting": "[5]", "value": 1.7, "unit": "nM"}]}, {"smiles": "CC(C)[C@H](NC(=O)c1ccncc1)C(=O)N1CCC[C@H]1C(=O)N[C@H](C(=O)C(F)(F)F)C(C)C", "values": [{"measurement": "Reduction", "setting": "[6]", "value": -45, "unit": "%"}, {"measurement": "Lw/Bw", "setting": "[2]", "value": -15}, {"measurement": "Ki", "setting": "[5]", "value": 3.8, "unit": "nM"}]}]}
